# Bioassay records as filed in PubChem.
# GPR7 antag = blocks human GPR7 receptor signaling | P48145 | GPR7-expressing cells, fluorescence antagonist assay | inhibition, % at 4.4 µM | actives 1.1% (n = 290,000); in the data active means inhibition above about 16%, passing the limit was not always enough;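 further: cells stimulated with the agonist NPW; 0% = agonist with vehicle and 100% = vehicle without agonist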
# Target sequence (P48145 whole entry, looked up): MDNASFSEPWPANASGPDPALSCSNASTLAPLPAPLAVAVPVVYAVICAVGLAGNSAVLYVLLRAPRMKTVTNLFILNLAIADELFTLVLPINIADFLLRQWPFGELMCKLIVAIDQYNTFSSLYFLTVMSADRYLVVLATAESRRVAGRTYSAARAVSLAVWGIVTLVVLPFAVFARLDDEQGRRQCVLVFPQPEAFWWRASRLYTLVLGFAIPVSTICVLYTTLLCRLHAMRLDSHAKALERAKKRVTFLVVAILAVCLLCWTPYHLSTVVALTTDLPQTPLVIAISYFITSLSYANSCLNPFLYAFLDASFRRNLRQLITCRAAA
# OX1R antag-1 = blocks the human orexin 1 receptor; OX1R-expressing cells, FRET antagonist read-out; inhibition, % at 6.6 µM; actives 1.8% (n = 330,000); AID 485270; in the data active means inhibition mostly above about 38%, no sharp cut-off; inactive means mostly below about 40%;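 further: 0% = agonist challenge alone and 100% = reference antagonist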
# MPTP inh = permeability transition pore inhibition; actives 1.4% (n = 360,000); AID 602449; inhibition, % at 10 µM; isolated mouse mitochondria, Ca2+ swelling absorbance, 30 min;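 active means inhibition of 50% or more, scaled per plate between neutral and stimulator controls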;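 further: 0% = DMSO wells given calcium and 100% = 1 mM EGTA wells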
# CHO parental Ca = counter-screen: ATP calcium response change in parental CHO cells; actives 0.63% (n = 330,000); parental CHO-K1, ATP-induced calcium, Fluo-8 fluorescence; inhibition, % at 5.6 µM; AID 463079;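 active means inhibition above that plate's mean sample inhibition plus 3 SD, cut at about 26% in these data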;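 further: 0% = ATP-challenged DMSO wells and 100% = DMSO wells without ATP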
#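 material = parental CHO cells | also added = ATP as calcium-mobilizing challenge | dosing = single point at 5.6 µM | detection = intracellular calcium via Fluo-8 no-wash fluorescent dye | read-out = % inhibition | benchmarks = low control ATP plus DMSO, high control DMSO only | repeats = one well per compound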
# OX1R antag-2 = antagonists of human orexin 1 receptor | CHO/OX1R cells, Fluo-8 calcium fluorescence, orexin A | inhibition, % at 5 µM | actives 0.43% (n = 330,000);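 active means inhibition above its plate's threshold, mean inhibition of all tested compounds on the plate plus 3 SD, cut at about 37% in these data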;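 further: 0% = orexin A challenge wells and 100% = SB-334867-A antagonist wells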
# OX1R Ca confirm = confirmation of human orexin 1 receptor antagonists; shares compounds with OX1R antag-2; CHO/OX1R cells, orexin A calcium Fluo-8 fluorescence; inhibition, % at 5 µM; actives 38% (n = 1,100); in the data active means inhibition above about 29%;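 further: 0% = agonist challenge alone and 100% = reference antagonist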
# CHO Ca counter = counter-screen: parental CHO calcium response change, triplicate | parental CHO-K1, ATP-induced calcium, Fluo-8 fluorescence | inhibition, % at 5.6 µM | actives 9.3% (n = 1,100) | shares compounds with OX1R antag-2;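 active means inhibition above a per-plate limit, the mean inhibition of that plate's test compounds plus 3 SD, cut at about 25% in these data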;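 further: 0% = ATP challenge with DMSO and 100% = DMSO without ATP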
# OX1R HTRF conf = confirmation of human orexin 1 receptor antagonists, HTRF format. OX1R-expressing cells, HTRF antagonist assay. shares compounds with OX1R antag-1. inhibition, % at 6.6 µM. actives 49% (n = 1,800); in the data active means inhibition above about 55%;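 further: CHO cells expressing OX1R stimulated with orexin A at about EC80; 0% = agonist challenge alone and 100% = reference antagonist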
# CHO-K1 HTRF = counter-screen: parental CHO-K1 HTRF response; inhibition, % at 6.6 µM; parental CHO-K1 cells, HTRF counterscreen; shares compounds with OX1R antag-1; actives 48% (n = 1,800); in the data active means inhibition above about 17%;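 further: 0% = agonist challenge with vehicle and 100% = vehicle alone without agonist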
# An asterisk follows results filed as active; nt = no result given. Hits are enriched below; roughly 3.8% of the tested compounds scored in any of these assays.
SMILES,GPR7 antag,OX1R antag-1,MPTP inh,CHO parental Ca,OX1R antag-2,OX1R Ca confirm,CHO Ca counter,OX1R HTRF conf,CHO-K1 HTRF
COc1ccc(N/C(N)=N/c2nc(C)cc(C)n2)cc1,nt,nt,-1,nt,nt,nt,nt,nt,nt
O=C(N/N=C/c1c[nH]c2ccccc12)c1sc2ccccc2c1Cl,-3,90*,0,-6,36,41*,4,63*,9
O=C(Nc1ccc(Nc2ccccc2)cc1)c1ccc(Cl)cc1,nt,11,38,-29,-23,nt,nt,nt,nt
Cc1cc(NC(=O)CN(C)S(=O)(=O)c2cccc(Cl)c2)no1,-4,15,-2,6,-16,nt,nt,nt,nt
O=C(O)CN(Cc1ccccc1)S(=O)(=O)c1ccc2c(c1)OCCO2,-5,33,-1,-5,39,3,5,nt,nt
COc1ccccc1N(C)S(=O)(=O)c1ccc(Cl)c(C(=O)OCc2c(C)noc2C)c1,-4,54*,2,-4,26,13,-7,34,-1
CCc1ccc(-c2cc(C)no2)cc1S(=O)(=O)NCCCN1CCN(c2ccccc2)CC1,11,41*,6,5,33,13,-6,31,-1
COc1ccccc1NS(=O)(=O)c1cc([N+](=O)[O-])ccc1N/N=C/c1c[nH]c2ccccc12,-1,1,3,21,31,20,24,nt,nt
Cn1c(=O)c(C(=O)NNC(=O)c2ccc(Br)cc2)c(O)c2ccccc21,-6,7,3,19,27,8,16,nt,nt
Cc1ccc(C(=O)Nc2c[nH]c(=O)[nH]c2=O)cc1,-5,6,-1,-5,-14,nt,nt,nt,nt
c1ccc(CNc2ncnc3c2oc2ccccc23)nc1,-11,11,1,-6,-9,nt,nt,nt,nt
Cc1ccc(C(=O)Nc2cccc([N+](=O)[O-])c2)cc1S(=O)(=O)Nc1ccc(C(=O)O)cc1,-8,0,3,-2,-3,nt,nt,nt,nt
CCOC(=O)CNC(=S)N(CCCN1CCCCCC1)Cc1cccs1,7,6,-1,-8,-22,nt,nt,nt,nt
O=C(Nc1ccc2c(c1)OCCO2)c1ccc2ccccc2n1,-1,107*,-1,-18,28,22,3,87*,14
CCOc1ccccc1NC(=O)c1ccccc1-c1nc(-c2ccccc2OC)no1,8,87*,2,9,45*,11,-12,55,6
CC(CCc1ccccc1)NC(=O)/C=C/c1ccc(Cl)cc1 (configuration not stated),-4,9,4,-10,-16,nt,nt,nt,nt
Cc1ccc(OCCSc2nc3ccccc3n2CC(=O)O)c(C(C)C)c1,-21,20,1,-1,-1,nt,nt,nt,nt
O=C(NC(c1ccc(Cl)cc1)c1cnccn1)C1CCN(Cc2cccc(C(F)(F)F)c2)CC1 (configuration not stated),nt,nt,0,nt,nt,nt,nt,nt,nt
CC(C)n1ncc2c(C(=O)NCC(=O)Nc3ccccc3Br)cc(C3CC3)nc21,nt,40*,2,-35,45*,4,-3,44,2
Cc1nc(-c2coc3cc(O)c(C)cc3c2=O)cs1,-8,86*,-4,-5,33,28,-14,89*,-3
CC(=O)c1cccc(N(CC(=O)Nc2ccccc2C(=O)N2CCCC2)S(C)(=O)=O)c1,-4,12,-3,-11,-19,nt,nt,nt,nt
CN(Cc1c(C(=O)N/N=C/c2cccc(F)c2)nnn1-c1nonc1N)c1ccccc1,8,57*,1,-7,49,33*,-6,77*,4
COc1ccc(CCNC(=O)c2ccc(Br)o2)cc1Br,nt,nt,0,nt,nt,nt,nt,nt,nt
Cc1noc(C)c1COC(=O)c1ccc2c(c1)S(=O)(=O)c1ccccc1C2=O,-9,111*,-1,-18,59*,65*,-9,102*,17*
Cn1c2ccccc2c(=O)c2cc(C#Cc3cccc(N)c3)ccc21,nt,92*,1,-11,55*,40*,6,88*,13
SMILES,GPR7 antag,OX1R antag-1,MPTP inh,CHO parental Ca,OX1R antag-2,OX1R Ca confirm,CHO Ca counter,OX1R HTRF conf,CHO-K1 HTRF
CC(OC(=O)CCNS(=O)(=O)c1cccs1)C(=O)Nc1ccc(S(N)(=O)=O)cc1 (configuration not stated),nt,5,-2,3,-2,nt,nt,nt,nt
CCOc1ccc(NS(=O)(=O)c2ccc(NC(=S)NC(=O)CC(C)C)cc2)cc1,5,9,1,-1,29,20,-8,nt,nt
CC(=O)Cc1nsc(NC(=O)c2ccc(-c3ccccc3Cl)o2)n1,-2,80*,0,-26,61*,3,8,40,7
O=C(N/N=C/c1ccc(Cl)cc1Cl)c1cccc(N2CCCC2=O)c1,-9,16,0,-2,-8,nt,nt,nt,nt
O=C(NCCc1ccccc1)C1CC(=O)N(C2CCCCC2)C1 (configuration not stated),-7,19,0,-9,-7,nt,nt,nt,nt
Cc1cc(OCC(=O)N(Cc2cccs2)C2CCS(=O)(=O)C2)ccc1Cl (configuration not stated),5,3,-3,-12,-31,nt,nt,nt,nt
CC(=O)c1cccc(-c2ccnc3c2CC(C(=O)Nc2ccc(Cl)c(C(F)(F)F)c2)O3)c1 (configuration not stated),nt,nt,2,nt,nt,nt,nt,nt,nt
CCOc1ccc(C(C)=O)cc1COc1cccnc1[N+](=O)[O-],2,24,-1,-18,-9,nt,nt,nt,nt
Nc1c(-c2ccc(Cl)cc2)cnn1C1CCS(=O)(=O)C1 (configuration not stated),-3,6,-1,-8,-5,nt,nt,nt,nt
COc1ccc(OCC(=O)NNc2c3ccccc3nc3ccccc23)cc1,-13,102*,20,8,41*,2,-11,33,8
Fc1cccc2sc(Nc3nc4cc5c(cc4s3)OCO5)nc12,-6,76*,8,-12,41*,22,0,59*,6
O=C(CCSc1ccc(F)cc1)NNC(=O)c1ccc([N+](=O)[O-])cc1,nt,20,0,-9,-15,nt,nt,nt,nt
CCCCCC(=O)C(=O)c1ccc(O)cc1O,-1,9,3,-7,-5,nt,nt,nt,nt
Cc1ccnc(NC(=O)c2oc3ccccc3c2C)c1,nt,96*,-1,-10,51*,49*,-9,91*,15
CN1CCC/C1=C/C=C1\SC(=S)NC1=O,-2,80*,-5,32,47,33*,32*,55,98*
